High-throughput results: PubChem, Sanford-Burnham Center for Chemical Genomics
In the library only some 2.9% were active in any assay of this set; here they are far more common.
SENP1 FRET inh – blocks the human SENP1 SUMO protease catalytic domain. 360,000 tested, 0.21% active. Q9P0U3. inhibition, % at 10 µM. recombinant SENP1 catalytic domain, CyPet-SUMO1-YPet FRET cleavage;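 active means inhibition at least 30% at 10 µM, raw YFP signal under a set limit, fluorescence ratio 0.5 to 1.5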;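 further: 0% = enzyme with DMSO and 100% = no enzyme wells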
Target sequence (Q9P0U3 419-644 limits assumed): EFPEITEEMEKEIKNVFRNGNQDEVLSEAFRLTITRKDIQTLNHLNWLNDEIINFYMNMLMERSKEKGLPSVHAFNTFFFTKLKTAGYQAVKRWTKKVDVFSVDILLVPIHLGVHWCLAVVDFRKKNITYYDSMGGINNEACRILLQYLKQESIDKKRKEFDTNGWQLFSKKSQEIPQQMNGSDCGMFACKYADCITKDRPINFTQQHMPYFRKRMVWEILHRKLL
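system = hSENP1 catalytic domain, recombinant | reagent = SFCypet-SUMO1-SFYpet substrate at 25 nM | doses = one dose per compound, 10 µM, 0.5% DMSO | incubation = enzyme reaction for 50 min at room temperature, dark | measured by = FRET, CFP and YFP emission | controls = no-enzyme low, enzyme-DMSO high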
SENP8 block-1 – inhibitors of human SENP8 protease. inhibition, % at 10 µM. AID 2540. 330,000 tested, 1.2% active. purified SENP8, Z-RLRGG-aminoluciferin cleavage, luminescence; in the data active means inhibition above about 50%
SENP8 block-2 – blocks human SENP8 cleavage of Nedd8 substrate | inhibition, % at 20 µM | 360,000 tested, 0.64% active | Q96LD8 | recombinant SENP8, Nedd8 substrate fluorescence; in the data active means inhibition mostly above about 40%, no sharp cut-off; inactive means mostly below about 27%
SENP7 inh – blocks the human protease SENP7; Q9BQF6; recombinant SENP7, Z-RLRGG-aminoluciferin luminescence, 40 min; inhibition, % at 5 µM; 330,000 tested, 1.5% active;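 active means inhibition above about 50% at the single test dose, limit read from the data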;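 further: plate controls were DMSO with enzyme for no effect and no enzyme buffer wells for full effect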
Target sequence (Q9BQF6 706-1050 limits assumed): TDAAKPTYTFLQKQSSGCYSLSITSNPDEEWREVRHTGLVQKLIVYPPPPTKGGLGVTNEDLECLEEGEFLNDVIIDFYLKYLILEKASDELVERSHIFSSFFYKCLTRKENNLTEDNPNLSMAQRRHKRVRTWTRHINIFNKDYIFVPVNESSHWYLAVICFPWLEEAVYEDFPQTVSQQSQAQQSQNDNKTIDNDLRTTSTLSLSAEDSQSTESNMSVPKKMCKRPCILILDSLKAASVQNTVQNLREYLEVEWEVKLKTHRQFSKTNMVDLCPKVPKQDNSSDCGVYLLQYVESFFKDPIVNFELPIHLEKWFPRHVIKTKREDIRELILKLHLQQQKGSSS
Apaf1 inhib – blocks human Apaf-1 apoptosome activity; reconstituted apoptosome caspase-3 activity, DEVD-Rh110 fluorescence; 330,000 tested, 0.71% active; AID 489030; inhibition, % at 20 µM; active means inhibition of at least 40% at 20 µM;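 further: plate controls were DMSO wells for no effect and DEVD-CHO caspase inhibitor wells for full effect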
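Material: reconstituted apoptosome with Apaf-1, cytochrome c, caspase-9, procaspase-3, dATP; medium: pH 7.5 Hepes buffer with CHAPS, BSA, DTT; also added: cytochrome c and DEVD-Rh110 substrate; timing: 30 min plus 50 min, RT; signal: Rh110 fluorescence intensity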
SENP6 inh – inhibitors of human SENP6 protease. inhibition, % at 10 µM. 330,000 tested, 1.8% active. AID 2599. Recombinant SENP6 catalytic domain, aminoluciferin luminescence. Q9GZR1;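 active means inhibition above about 50% at the single tested dose, limit read from the data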;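 further: plate controls were DMSO wells with enzyme for no effect and DMSO wells lacking enzyme for full effect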
SENP8 confirm – human SENP8 inhibition, confirmed. Recombinant SENP8, Z-RLRGG-aminoluciferin luminescence, 60 min. AID 488912. 6,200 tested, 40% active. shares compounds with SENP7 inh. inhibition, % at 12.5 µM;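 active means mean inhibition across replicates above about 50%, limit read from the data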
SENP6 confirm – human SENP6 inhibition, confirmed; 6,200 tested, 58% active; AID 488915; shares compounds with SENP7 inh; recombinant SENP6, Z-RLRGG-aminoluciferin luminescence; inhibition, % at 12.5 µM
SENP7 conf – confirmation of human SENP7 protease inhibitors; AID 488917; inhibition, % at 12.5 µM; recombinant SENP7, Z-RLRGG-aminoluciferin luminescence, 40 min; 6,200 tested, 69% active; shares compounds with SENP7 inh
Casp3 select – selectivity test for SENP inhibitors: human caspase-3 inhibition | shares compounds with SENP7 inh | purified caspase-3, Z-DEVD-aminoluciferin luminescence, 60 min | inhibition, % at 12.5 µM | 6,200 tested, 60% active;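 active means mean inhibition above about 50%, limit read from the data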;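 further: plate controls were enzyme with DMSO for no effect and wells without caspase-3 for full effect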
Luc interf – interferes with luciferase luminescence in SENP counter-screen; shares compounds with SENP7 inh; Pre-incubated SENP8/Z-RLRGG-aminoluciferin, luciferase luminescence interference; inhibition, % at 12.5 µM; 6,200 tested, 39% active;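 active means mean inhibition above about 50% when retested at one dose, limit read from the data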;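 further: plate controls were DMSO wells with completed reaction for no effect and substrate without enzyme for full effect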
Active calls of the source: *; . = no result shown.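 How the source made its calls, unless noted: active means mean inhibition above about 50% in the one-dose retest (limit read from the data); inactive means the rest.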

SMILES	SENP1 FRET inh	SENP8 block-1	SENP8 block-2	SENP7 inh	Apaf1 inhib	SENP6 inh	SENP8 confirm	SENP6 confirm	SENP7 conf	Casp3 select	Luc interf
CCOC(=O)CC1(CC)Oc2ccccc2N1S(=O)(=O)c1ccc(C)cc1 (centres undefined)	2	.	29	.	.	.	.	.	.	.	.
Cc1nn(Cc2ccccc2Cl)c(C)c1C(=O)NCCN1C(=O)S/C(=C\c2ccccc2)C1=O	1	-2	7	66*	11	-9	-11	-4	-2	-2	-8
O=C(CSc1ncnc2c1cnn2-c1cccc(Cl)c1)NCC1CCCO1 (centres undefined)	1	87*	-20	6	16	89*	-5	26	17	45	10
COc1ccc(C(=O)C=CNNC(=O)c2ccc(Cl)cc2)cc1	-16	4	33	8	17	-2	.	.	.	.	.
CCOc1ccccc1Nc1nc(-c2sc(NC(=O)c3cccc(Cl)c3)nc2C)cs1	-8	68*	-95	77*	-4	84*	-19	-10	-4	15	8
Cn1c(/N=C/c2ccc3c(c2)OCO3)nc2ccccc21	1	10	5	-11	-14	47	.	.	.	.	.
O=C1NC(=S)S/C1=C\c1ccc2ccccc2c1	5	88*	18	10	13	90*	26	50*	38	24	21
c1ccc(-c2ccc3cnccc3n2)cc1	2	.	-1	.	.	.	.	.	.	.	.
O=C(Nc1ccc(Br)cn1)c1ccc2ccccc2c1	3	-11	0	61*	6	-1	-9	-7	-2	8	3
Cc1ccc(-c2cnn(-c3ccccc3)c2N)cc1	4	89*	12	95*	10	91*	93*	94*	101*	95*	62*
CCCSc1ccc2nc(-c3ccccc3)cn2c1	3	96*	-356	98*	25	96*	98*	99*	102*	97*	93*
c1ccc2oc(-c3ccc4nc[nH]c4c3)nc2c1	1	25	-305	60*	-3	35	52*	50*	74*	57*	44
COCCN1C[C@@H](CO)O[C@@H](n2cnc3c(NC4CCCC4)ncnc32)C1	0	.	12	.	.	.	.	.	.	.	.
COc1ccccc1Nc1nc(-c2sc(NC(=O)c3ccccc3)nc2C)cs1	-23	22	-200	10	-4	33	.	.	.	.	.
COc1ccc(NC(=O)c2cc([N+](=O)[O-])ccc2O)cc1	2	96*	29	100*	-3	100*	-25	101*	104*	100*	100*
OC(c1ccc2ccccc2c1)c1ncc(-c2cccc3ccccc23)[nH]1 (centres undefined)	0	.	-330	.	.	.	.	.	.	.	.
C[C@H](NC(=O)C[C@@H]1CC[C@H]2[C@@H](COC[C@H](O)CN2Cc2ccc(C(F)(F)F)cc2)O1)c1ccccc1	3	.	12	.	.	.	.	.	.	.	.
Nc1ccc(NC(=O)c2cccs2)cc1	1	-6	0	-2	4	-3	.	.	.	.	.
Cc1ccc(CNC(=O)C2CCN(C(=O)Nc3ccccc3)CC2)cc1	3	-3	8	3	1	-14	.	.	.	.	.
CCCc1ccc(OCc2ccc(C(=O)O)o2)c(OC)c1	-3	69*	8	54*	2	75*	74*	73*	92*	15	83*
CC1=NN(C(N)=S)C(=O)C1N=Nc1cccc(C)c1 (centres undefined)	4	60*	30	54*	-14	1	13	10	12	8	4
COc1ccc(C(=O)CNc2ccccc2Br)cc1	0	47	21	9	4	58*	19	64*	61*	36	6
Cc1nc2ccccc2c(=O)n1/N=C/c1c(O)ccc2ccccc12	-22	-2	0	2	12	5	.	.	.	.	.
Clc1ccccc1/C=C/c1ccnc2ccccc12	1	9	-297	4	21	11	.	.	.	.	.
Cc1nn(-c2ccccc2)c(C)c1/C=N/NC(=O)c1ccc(F)cc1	-6	-4	-10	-12	7	-19	.	.	.	.	.
SMILES	SENP1 FRET inh	SENP8 block-1	SENP8 block-2	SENP7 inh	Apaf1 inhib	SENP6 inh	SENP8 confirm	SENP6 confirm	SENP7 conf	Casp3 select	Luc interf
O=C(c1cnc(Cl)c(Cl)c1)N1CCN(S(=O)(=O)c2cccs2)CC1	-1	.	-3	.	.	.	.	.	.	.	.
C#CCN1C(=O)S/C(=C\c2ccc(-c3ccc(Cl)c(C(=O)O)c3)o2)C1=O	-28	49	-167	21	-8	70*	74*	74*	82*	32	40
CC(=O)Nc1cc(Cl)c(N=Cc2ccc(O)cc2O)cc1Cl	-10	0	5	-4	-6	-1	.	.	.	.	.
Cc1cccc(N(CC(=O)NC2CCCCC2)C(=O)CCC(=O)Nc2nccs2)c1	0	-2	10	0	13	-12	.	.	.	.	.
COc1ccc(-c2cccc(C(=O)Nc3ccc(C)cc3)c2)cc1	1	5	8	3	9	-3	.	.	.	.	.
Cc1ccc(-c2nc(N3CCN(C)CC3)c3ccccc3n2)cc1	-1	-5	-3	4	12	-4	.	.	.	.	.
O=C(CSc1ccc(-c2nc3ccccc3[nH]2)cn1)Nc1ccc2c(c1)OCCO2	0	-12	-113	-6	-13	-21	.	.	.	.	.
COCCNC(=O)c1[nH]c(C(F)(F)F)nc1-c1ccccc1	2	.	34	.	.	.	.	.	.	.	.
Clc1ccccc1N=C1NN=C(c2cccs2)CS1	2	77*	-6	74*	1	68*	85*	86*	97*	69*	77*
O=C(COc1ccc2c(c1)OCO2)Nc1nccs1	-1	90*	8	95*	6	96*	95*	95*	102*	97*	93*
O=C(O)c1cccc(Nc2ccc([N+](=O)[O-])cn2)c1	-4	90*	14	93*	-16	91*	92*	92*	101*	83*	93*
